Assay results published in ChEMBL document CHEMBL1147708 (Bioorg Med Chem Lett, 2006).
Each block holds one compound with its values, some of them ahead of it.

Assays:
Cytochrome P450 26A1 = molecular target: T1, Cytochrome P450 26A1 (Homo sapiens, UniProt O43174); assay: Inhibition of CYP26 expressed in human T47D cell line
T1 sequence (O43174 whole entry): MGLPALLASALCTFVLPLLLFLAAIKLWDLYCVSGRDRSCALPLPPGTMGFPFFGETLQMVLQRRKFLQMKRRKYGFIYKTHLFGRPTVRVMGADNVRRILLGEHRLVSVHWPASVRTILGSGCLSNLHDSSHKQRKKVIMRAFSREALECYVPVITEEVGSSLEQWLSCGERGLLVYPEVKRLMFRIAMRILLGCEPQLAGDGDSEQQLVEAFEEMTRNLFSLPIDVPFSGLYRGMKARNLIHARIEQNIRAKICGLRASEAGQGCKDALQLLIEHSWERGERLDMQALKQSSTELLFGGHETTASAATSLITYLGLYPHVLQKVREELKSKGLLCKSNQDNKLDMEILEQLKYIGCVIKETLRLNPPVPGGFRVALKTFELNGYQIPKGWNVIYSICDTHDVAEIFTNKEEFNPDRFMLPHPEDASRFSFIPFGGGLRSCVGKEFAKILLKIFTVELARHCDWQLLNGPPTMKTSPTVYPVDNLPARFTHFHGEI

Cytochrome P450 3A4 = Cytochrome P450 3A4 (Homo sapiens, UniProt P08684)
[1] = Bioavailability in CD1 mouse; conditions: in vivo
in vivo [2] = conditions: CD1, mouse, iv, 1 mg/kg
Cytochrome P450 1A2 = molecular target: T2, Cytochrome P450 1A2 (Homo sapiens, UniProt P05177)
T2 sequence (P05177 whole entry): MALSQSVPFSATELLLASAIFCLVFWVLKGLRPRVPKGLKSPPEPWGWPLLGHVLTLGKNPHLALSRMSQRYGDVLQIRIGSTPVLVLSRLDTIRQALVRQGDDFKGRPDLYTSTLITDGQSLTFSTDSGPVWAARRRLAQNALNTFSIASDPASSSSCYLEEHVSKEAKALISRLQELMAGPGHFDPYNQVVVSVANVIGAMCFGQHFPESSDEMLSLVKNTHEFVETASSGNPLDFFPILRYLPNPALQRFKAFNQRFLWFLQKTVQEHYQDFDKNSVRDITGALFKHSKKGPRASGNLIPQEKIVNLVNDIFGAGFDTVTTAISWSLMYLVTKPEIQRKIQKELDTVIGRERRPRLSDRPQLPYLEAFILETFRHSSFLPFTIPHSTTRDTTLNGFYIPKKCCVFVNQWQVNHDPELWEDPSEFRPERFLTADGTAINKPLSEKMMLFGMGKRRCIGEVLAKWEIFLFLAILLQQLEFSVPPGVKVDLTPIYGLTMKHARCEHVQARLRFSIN

Cytochrome P450 2C9 = Cytochrome P450 2C9 (Homo sapiens, UniProt P11712)
T47D = assay: Activity against human T47D cell line; type: functional
in vivo [3] = conditions: CD1, mouse, po, 5 mg/kg
Mus musculus [4] = species: Mus musculus; conditions: in vivo, po, 5 mg/kg
Cytochrome P450 2D6 = Cytochrome P450 2D6 (Homo sapiens, UniProt P10635)
Mus musculus [5] = assay: AUC(0-tz) in CD1 mouse at 5 mg/kg, po; type: ADME, organism-based, Plasma; set-up: dose 5 mg/kg, route oral; conditions: in vivo
In short: (§1)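 Female CD-1 mice, about six weeks old, got atRA by oral gavage at 10 mL/kg (5 mg/kg), from a 0.5 mg/mL solution in 1.5% v/v DMSO in safflower oil. Three mice per timepoint gave terminal cardiac blood in EDTA.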

[6] = Plasma concentration in CD1 mouse at 5 mg/kg, po after 8 hrs co-administered with 3-[6-(2-dimethylamino- 1-imidazol-1-yl-butyl)-naphthalen-2-yloxy]- 2,2-dimethyl-propionic acid at 10 mg/kg, po; type: ADME, organism-based
In short: (§2)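 Female CD-1 mice, about six weeks old, got atRA at 5 mg/kg by gavage (0.5 mg/mL in 1.5% v/v DMSO/safflower oil, 10 mL/kg). This was given immediately before the inhibitor at 10 mg/kg orally in water for injection. Three mice per timepoint gave cardiac EDTA blood. Plasma was acetonitrile-precipitated, and atRA was read by HPLC-UV against blank mouse plasma standards. AUC came from noncompartmental analysis of median values.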

Mus musculus [7] = assay: AUC(0-tz) in CD1 mouse at 5 mg/kg, po co-administered with 3-[6-(2-dimethylamino- 1-imidazol-1-yl-propyl)-naphthalen-2-yloxy]- 2,2-dimethyl-propionic acid at 10 mg/kg, po; type: ADME, organism-based, Plasma; conditions: in vivo; in short: as §2
[8] = Plasma concentration in CD1 mouse at 5 mg/kg, po after 2 hrs; type: ADME, organism-based; set-up: dose 5 mg/kg, route oral; in short: as §1
Mus musculus [9] = assay: AUC(0-tz) in CD1 mouse at 5 mg/kg, po co-administered with 3-[6-(2-dimethylamino- 1-imidazol-1-yl-butyl)-naphthalen-2-yloxy]- 2,2-dimethyl-propionic acid at 10 mg/kg, po; type: ADME, organism-based, Plasma; conditions: in vivo; in short: as §2
[10] = Plasma concentration in CD1 mouse at 5 mg/kg, po after 2 hrs co-administered with 3-[6-(2-dimethylamino- 1-imidazol-1-yl-propyl)-naphthalen-2-yloxy]- 2,2-dimethyl-propionic acid at 10 mg/kg, po; type: ADME, organism-based; in short: as §2
[11] = Plasma concentration in CD1 mouse at 5 mg/kg, po after 8 hrs co-administered with 3-[6-(2-dimethylamino- 1-imidazol-1-yl-propyl)-naphthalen-2-yloxy]- 2,2-dimethyl-propionic acid at 10 mg/kg, po; type: ADME, organism-based; in short: as §2
[12] = Plasma concentration in CD1 mouse at 5 mg/kg, po after 8 hrs; type: ADME, organism-based; set-up: dose 5 mg/kg, route oral; in short: as §1
[13] = Plasma concentration in CD1 mouse at 5 mg/kg, po after 2 hrs co-administered with 3-[6-(2-dimethylamino- 1-imidazol-1-yl-butyl)-naphthalen-2-yloxy]- 2,2-dimethyl-propionic acid at 10 mg/kg, po; type: ADME, organism-based; in short: as §2

Chain of Cytochrome P450 3A4 (P08684 whole entry): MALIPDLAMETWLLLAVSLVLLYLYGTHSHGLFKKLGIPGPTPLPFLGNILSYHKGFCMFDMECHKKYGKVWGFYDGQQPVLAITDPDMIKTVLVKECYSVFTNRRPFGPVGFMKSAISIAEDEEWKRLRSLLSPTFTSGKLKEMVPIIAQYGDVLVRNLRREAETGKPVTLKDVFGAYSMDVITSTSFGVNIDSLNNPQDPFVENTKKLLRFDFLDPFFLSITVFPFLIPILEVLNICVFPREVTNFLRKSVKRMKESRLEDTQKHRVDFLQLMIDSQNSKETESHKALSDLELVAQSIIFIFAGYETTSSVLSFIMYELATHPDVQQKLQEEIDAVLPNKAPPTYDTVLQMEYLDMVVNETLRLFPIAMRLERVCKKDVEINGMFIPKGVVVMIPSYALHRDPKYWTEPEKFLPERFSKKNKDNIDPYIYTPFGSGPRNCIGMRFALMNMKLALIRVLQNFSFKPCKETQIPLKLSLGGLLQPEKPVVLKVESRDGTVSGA
Chain of Cytochrome P450 2D6 (P10635 whole entry): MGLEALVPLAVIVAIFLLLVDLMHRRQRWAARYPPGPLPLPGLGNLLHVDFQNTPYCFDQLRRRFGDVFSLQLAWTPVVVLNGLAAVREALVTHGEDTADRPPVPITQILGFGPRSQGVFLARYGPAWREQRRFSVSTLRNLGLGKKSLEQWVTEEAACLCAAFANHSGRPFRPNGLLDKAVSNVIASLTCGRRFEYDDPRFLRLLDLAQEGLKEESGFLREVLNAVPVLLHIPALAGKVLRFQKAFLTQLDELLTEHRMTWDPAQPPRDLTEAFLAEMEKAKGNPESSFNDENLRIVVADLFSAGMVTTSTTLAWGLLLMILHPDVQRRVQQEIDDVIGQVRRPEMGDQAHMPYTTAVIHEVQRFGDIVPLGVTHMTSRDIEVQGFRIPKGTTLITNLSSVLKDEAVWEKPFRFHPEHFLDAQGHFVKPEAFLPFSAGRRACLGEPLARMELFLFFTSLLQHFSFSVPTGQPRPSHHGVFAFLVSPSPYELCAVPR
Chain of Cytochrome P450 2C9 (P11712 whole entry): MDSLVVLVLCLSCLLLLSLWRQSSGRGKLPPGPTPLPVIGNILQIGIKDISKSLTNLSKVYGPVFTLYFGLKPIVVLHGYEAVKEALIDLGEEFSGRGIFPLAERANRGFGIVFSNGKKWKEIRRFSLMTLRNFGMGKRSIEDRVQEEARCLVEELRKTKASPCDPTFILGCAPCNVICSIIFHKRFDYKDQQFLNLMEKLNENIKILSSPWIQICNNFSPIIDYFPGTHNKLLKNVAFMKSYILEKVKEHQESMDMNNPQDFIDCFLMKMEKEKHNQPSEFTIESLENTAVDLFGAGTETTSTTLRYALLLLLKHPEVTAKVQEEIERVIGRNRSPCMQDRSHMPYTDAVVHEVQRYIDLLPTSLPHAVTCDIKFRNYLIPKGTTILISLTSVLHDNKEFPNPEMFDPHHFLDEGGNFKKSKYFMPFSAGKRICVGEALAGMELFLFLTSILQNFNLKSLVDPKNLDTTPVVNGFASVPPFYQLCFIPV

IC50 (Cytochrome P450 26A1): 1.4 nM | IC50 (Cytochrome P450 3A4): 1010 nM
Structure (SMILES): CCN(CC)[C@H](C)[C@@H](c1ccc2cc(OCC3(C(=O)O)CCCC3)ccc2c1)n1ccnc1

IC50 (Cytochrome P450 26A1): 34.7 nM | IC50 (Cytochrome P450 3A4): 7500 nM
Structure (SMILES): C[C@H]([C@@H](c1ccc2cc(OCC3(C(=O)O)CC3)ccc2c1)n1ccnc1)N(C)C

IC50 (Cytochrome P450 26A1): 1.6 nM | IC50 (Cytochrome P450 3A4): 800 nM
Structure (SMILES): CC(C)N(C)[C@H](C)[C@@H](c1ccc2cc(OCC3(C(=O)O)CCCC3)ccc2c1)n1ccnc1

IC50 (Cytochrome P450 26A1): 40 nM | IC50 (Cytochrome P450 3A4): 7000 nM
Structure (SMILES): C[C@H]([C@@H](c1ccc2cc(OCC3(C(=O)O)CCC3)ccc2c1)n1ccnc1)N(C)C

IC50 (Cytochrome P450 26A1): 125 nM
Structure (SMILES): C[C@H]([C@@H](c1ccc2cc(OCC(C)(C)C(=O)O)ccc2c1)n1ccnc1)N(C)C1CCCCC1

bioavailability [1]: 99% | half-life (in vivo [2]): 2.46 h | IC50 (Cytochrome P450 1A2): > 5000 nM | IC50 (Cytochrome P450 2C9): > 5000 nM | Cmax (in vivo [3]): 23 µM | AUC (Mus musculus [4]): 17500 ng·h/mL | IC50 (Cytochrome P450 26A1): 11.2 nM | IC50 (Cytochrome P450 2D6): > 5000 nM | IC50 (Cytochrome P450 3A4): 8000 nM
Structure (SMILES): C[C@H]([C@@H](c1ccc2cc(OCC3(C(=O)O)CCCCC3)ccc2c1)n1ccnc1)N(C)C
Activity (T47D): <100 nM

bioavailability [1]: 99% | half-life (in vivo [2]): 7.1 h | IC50 (Cytochrome P450 1A2): > 5000 nM | IC50 (Cytochrome P450 2C9): > 5000 nM | Cmax (in vivo [3]): 13 µM | AUC (Mus musculus [4]): 18900 ng·h/mL | IC50 (Cytochrome P450 26A1): 4.2 nM | IC50 (Cytochrome P450 2D6): > 5000 nM | IC50 (Cytochrome P450 3A4): 2300 nM
Structure (SMILES): CCN(C)[C@H](C)[C@@H](c1ccc2cc(OCC3(C(=O)O)CCCC3)ccc2c1)n1ccnc1
Activity (T47D): <100 nM

IC50 (Cytochrome P450 26A1): 9 nM
Structure (SMILES): CCN(C)[C@H](C)[C@@H](c1ccc2cc(OCC(C)(C)C(=O)O)ccc2c1)n1ccnc1

bioavailability [1]: 77% | half-life (in vivo [2]): 2.49 h | IC50 (Cytochrome P450 1A2): > 5000 nM | IC50 (Cytochrome P450 2C9): > 5000 nM | Cmax (in vivo [3]): 5.5 µM | AUC (Mus musculus [4]): 5800 ng·h/mL | IC50 (Cytochrome P450 26A1): 7.3 nM | IC50 (Cytochrome P450 2D6): > 5000 nM | IC50 (Cytochrome P450 3A4): 8200 nM
Structure (SMILES): C[C@H]([C@@H](c1ccc2cc(OCC3(C(=O)O)CCCC3)ccc2c1)n1ccnc1)N(C)C
Activity (T47D): <100 nM

IC50 (Cytochrome P450 26A1): 37 nM
Structure (SMILES): CCC(CC)(COc1ccc2cc([C@H]([C@@H](C)N(C)C)n3ccnc3)ccc2c1)C(=O)O

IC50 (Cytochrome P450 26A1): 46.7 nM | IC50 (Cytochrome P450 3A4): > 20000 nM
Structure (SMILES): C[C@H]([C@@H](c1ccc2cc(OCC3(C(=O)O)CCOCC3)ccc2c1)n1ccnc1)N(C)C

Continued, compound first:

Structure (SMILES): CN(C)C[C@@H](c1ccc2cc(OCC(C)(C)C(=O)O)ccc2c1)n1ccnc1
IC50 (Cytochrome P450 26A1): 403 nM

Structure (SMILES): CCCCN(C)[C@H](C)[C@@H](c1ccc2cc(OCC(C)(C)C(=O)O)ccc2c1)n1ccnc1
IC50 (Cytochrome P450 26A1): 60 nM

Structure (SMILES): CC(C)N(C)[C@H](C)[C@@H](c1ccc2cc(OCC(C)(C)C(=O)O)ccc2c1)n1ccnc1
IC50 (Cytochrome P450 26A1): 3 nM

Structure (SMILES): C[C@H]([C@@H](c1ccc2cc(OCC(C)(C)C(=O)O)ccc2c1)n1ccnc1)N(C)C
Activity (T47D): 125 nM

Structure (SMILES): CCN(CC)[C@H](C)[C@@H](c1ccc2cc(OCC(C)(C)C(=O)O)ccc2c1)n1ccnc1
IC50 (Cytochrome P450 26A1): 5 nM

Structure (SMILES): C[C@H]([C@@H](c1ccc2cc(OCC(C)(C)C(=O)O)ccc2c1)n1ccnc1)N1CCOCC1
IC50 (Cytochrome P450 26A1): 34 nM | IC50 (Cytochrome P450 3A4): 2150 nM

Structure (SMILES): CC[C@H]([C@@H](c1ccc2cc(OCC(C)(C)C(=O)O)ccc2c1)n1ccnc1)N(C)C
bioavailability [1]: 73% | half-life (in vivo [2]): 2.76 h | IC50 (Cytochrome P450 1A2): > 5000 nM | IC50 (Cytochrome P450 2C9): > 5000 nM | Activity (T47D): <5 nM | Cmax (in vivo [3]): 6.7 µM | AUC (Mus musculus [4]): 5430 ng·h/mL | IC50 (Cytochrome P450 26A1): 1.3 nM | IC50 (Cytochrome P450 2D6): > 5000 nM

Structure (SMILES): C[C@H]([C@@H](c1ccc2cc(OCC(C)(C)C(=O)O)ccc2c1)n1ccnc1)N1CCCC1
IC50 (Cytochrome P450 26A1): 583 nM

Structure (SMILES): CN(C)C(C)(C)[C@@H](c1ccc2cc(OCC(C)(C)C(=O)O)ccc2c1)n1ccnc1
IC50 (Cytochrome P450 26A1): 26 nM

Structure (SMILES): CC1=C(/C=C/C(C)=C/C=C/C(C)=C/C(=O)O)C(C)(C)CCC1 [TRETINOIN]
AUC (Mus musculus [5]): 1690 ng·h/mL | concentration at 8 h [6]: 2.73 µM | AUC (Mus musculus [7]): 6470 ng·h/mL | concentration at 2 h [8]: 5.24 µM | AUC (Mus musculus [9]): 9900 ng·h/mL | concentration at 2 h [10]: 6.66 µM | concentration at 8 h [11]: 0.04 µM | concentration at 8 h [12]: < 0.01 µM | concentration at 2 h [13]: 7.72 µM
